# Read-outs that look alike come from different tables or passages of the source.
# Experiments:
# [1] = type: in vivo, male Crl:CD-1 mice
# In short: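 Male Crl:CD-1 mice (8–10 weeks, bred in-house) were fasted overnight with water and dosed at 50 mg/kg into the tail vein. 3–4 per time point were exsanguinated up to 60 min. Serum was clotted at room temperature, then spun. Brain, muscle, kidneys, liver, gut and lungs were homogenized 1:4 w/v in 0.1 M PBS. Samples were stored at −80 °C.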
# [2] = Urinary excretion of unchanged LSF in mice; type: in vivo; settings: 50 mg/kg i.v., within 4 h, unpublished data
# In short: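 Three mice received 50 mg/kg intravenously and were housed in metabolic cages. All urine was collected at 2 and 4 h post-dose with volumes recorded. Unchanged drug was quantified by the chiral HPLC-UV method after validation for murine urine, expressed as percent of dose excreted within 4 h.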
# [3] = PBPK simulation and clearance scaling of LSF to a 70-kg human subject
# [4] = Human pharmacokinetic study of LSF; type: in vivo; settings: plasma, iv, 3 mg/kg
# [5] = system: human liver microsomes (CYP3A4, CYP2A6); settings: biphasic, cited from earlier work
# [6] = system: human liver microsomes (CYP1A2 and a non-cytochrome P450 enzyme); settings: biphasic, ref Lee and Slattery [1997]; cited from earlier work
# [7] = ref Nicklasson et al. [2002], cited from earlier work
# [8] = ref Bursten et al. [1998], cited from earlier work
# [9] = mice, ref Wyska et al. [2007], cited from earlier work
# [10] = mice, final PBPK model estimate
# [11] = CYP2A6, ref Shin and Slattery [1998]
# [12] = CYP3A4, ref Shin and Slattery [1998]
compound,measurement,setting,value
"C[C@@H](O)CCCCn1c(=O)c2c(ncn2C)n(C)c1=O [LSF, (−)-R-1-(5-hydroxyhexyl)-3,7-dimethylxanthine]",Kp,"[1]; male, Crl:CD-1, mouse, brain/serum, iv, 50 mg/kg",0.345
same,Kp,"[1]; male, Crl:CD-1, mouse, gut/serum, iv, 50 mg/kg",0.892
same,clearance,"[1]; male, Crl:CD-1, mouse, intravenous, 50 mg/kg",5.43 mL/min
same,concentration at 60 min,"[1]; male, Crl:CD-1, mouse, iv, 50 mg/kg",< 1000 ng/mL
same,Kp,"[1]; male, Crl:CD-1, mouse, kidneys/serum, iv, 50 mg/kg",0.777
same,Kp,"[1]; male, Crl:CD-1, mouse, liver/serum, iv, 50 mg/kg",0.859
same,Kp,"[1]; male, Crl:CD-1, mouse, lungs/serum, iv, 50 mg/kg",0.758
same,Kp,"[1]; male, Crl:CD-1, mouse, muscle/serum, iv, 50 mg/kg",0.64
same,clearance,"[1]; male, Crl:CD-1, mouse, serum, iv, 50 mg/kg",1.44 mL/min
same,K M (LSF concentration at 50 % of the maximum rate of metabolism),[1]; [10],1.777 µg/mL
same,V max (maximum rate of metabolism),[1]; [10],9.644 µg/min
same,mean percentage of LSF dose excreted unchanged with urine,[2],0.71 ± 0.13%
same,in vivo whole liver intrinsic clearance,[3]; calculated from human liver microsome Vmax/KM data and Eq. 11,"1,545.24 ml/min"
same,plasma hepatic clearance,[3]; calculated from the in vivo intrinsic clearance (Eq. 12),477.54 mL/min
same,clearance,[4],1280 mL/min
same,"K M, lisofylline diol formation, high K M enzyme",[5]; [11],4230 µM
same,"V max, lisofylline diol formation, high K M enzyme",[5]; [11],0.429 nmol/min/mg of protein
same,"K M, lisofylline diol formation, low K M enzyme",[5]; [12],23 µM
same,"V max, lisofylline diol formation, low K M enzyme",[5]; [12],0.0565 nmol/min/mg of protein
same,"K M, formation of pentoxifylline from LSF, second (high K M) enzyme",[6],158 µM
same,"V max, formation of pentoxifylline from LSF, second (high K M) enzyme",[6],0.928 nmol/min/mg
same,fraction unbound (fu) in human plasma,[7]; human plasma,0.54
same,blood to plasma LSF concentration ratio (CB/Cp),[7]; human,0.77
same,"maximum concentration (C max), observed","[8]; human subjects, oral 6 mg/kg",226 ± 99.10 ng/mL
same,"time to C max, observed","[8]; human subjects, oral 6 mg/kg",0.53 ± 0.26 h
same,bioavailability,"[8]; humans, oral",5.9%
same,first-order absorption rate constant (ka),[9]; oral administration,0.024 min⁻¹
same,fraction of the dose absorbed following oral administration (F),[9]; oral administration,0.16
same,bioavailability,[9]; oral,16%

# From PMC4954844 (European Journal of Drug Metabolism and Pharmacokinetics, 2015)
